Laboratory results as given in ChEMBL document CHEMBL4219079, “Design, synthesis, and evaluation of the antiproliferative activity of hydantoin-derived antiandrogen-genistein conjugates” (Bioorg Med Chem, 2018).
The source made the active and inactive calls. The rule behind the calls is not given here.

What was measured:
[1] = system: LNCaP; assay: Cell cycle arrest in human LNCAP cells assessed as accumulation at S phase at 2.5 uM after 24 hrs by propidium iodide staining based flow cytometry (reference value: 37.5%); type: functional
[2] = system: DU-145; assay: Antiproliferative activity against human DU145 cells after 72 hrs by MTS assay; type: functional, cell-based
Procedure, shortened: (§1)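 Seeded at 4,500 cells per well and exposed to compound in triplicate for 72 h. LNCaP were cultured in phenol-red-free RPMI-1640 and DU145 in EMEM, each with 10% FBS and penicillin/streptomycin, at 37 °C under 5% CO2. Viability was read by MTS. IC50 came from dose-response curve fitting. For combination lines, genistein was given together with enzalutamide.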

[3] = system: LNCaP; assay: Antiproliferative activity against human LNCAP cells assessed as cell survival up to 100 uM after 72 hrs by MTS assay relative to control; type: functional
Procedure, shortened: (§2)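 LNCaP (phenol-red free RPMI-1640) or DU145 (EMEM), each with 10% FBS and penicillin/streptomycin, at 37 °C in 5% CO2. Cells seeded at 4,500 per well and exposed to compound in triplicate for 72 h. Viability read by MTS. Curves are the average of triplicate experiments, with IC50 taken from curve fitting.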

[4] = system: LNCaP; assay: Downregulation of AR protein level in human LNCAP cells at 1.25 to 2.5 uM after 24 hrs in presence of proteasome inhibitor bortezomib by Western blot method; type: functional, cell-based
Procedure, shortened: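 LNCaP seeded at 10^6 cells/dish and pretreated with bortezomib at 20 nM or 40 nM for 2 h. Cells were then exposed to compound for 24 h. AR protein was assessed by immunoblot after Bradford-normalized SDS-PAGE (100 V, 2 h) and nitrocellulose transfer, with actin as loading control.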

[5] = system: LNCaP; assay: Cell cycle arrest in human LNCAP cells assessed as accumulation at G2 phase at 2.5 uM after 24 hrs by propidium iodide staining based flow cytometry (reference value: 9.83%); type: functional
[6] = system: DU-145; assay: Antiproliferative activity against human DU145 cells assessed as cell survival up to 100 uM after 72 hrs by MTS assay relative to control; type: functional; procedure, shortened: as §2
[7] = system: LNCaP C4-2; assay: Antiproliferative activity against human AR positive C4-2 cells at 1.25 uM after 72 hrs by MTS assay relative to control; type: functional
Procedure, shortened: (§3)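 PC3, C4-2 and 22Rv1 prostate cancer cells treated in serum-fed medium with a range of doses, up to 50 μM. Growth read at 72 h post-treatment by MTS assay as percent of control. Data are averages of two independent experiments, each done in duplicate.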

[8] = system: PC-3; assay: Antiproliferative activity against human AR negative PC3 cells at 2.5 uM after 72 hrs by MTS assay relative to control; type: functional; procedure, shortened: as §3
[9] = system: LNCaP; assay: Cell cycle arrest in human LNCAP cells assessed as accumulation at less G1 phase at 2.5 uM after 24 hrs by propidium iodide staining based flow cytometry (reference value: 1.5%); type: functional
[10] = system: LNCaP; assay: Cell cycle arrest in human LNCAP cells assessed as accumulation at less G1 phase at 5 uM after 24 hrs by propidium iodide staining based flow cytometry (reference value: 1.5%); type: functional
[11] = system: LNCaP; assay: Downregulation of AR protein level in human LNCAP cells after 24 hrs by Western blot method; type: functional, cell-based
Procedure, shortened: (§4)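 LNCaP seeded at 10^6 cells/dish 24 h before a 24 h compound treatment, with DMSO as control. Lysates were made in CelLyticM with protease inhibitors and quantified by Bradford. Equal protein was run on SDS-PAGE at 100 V for 2 h, transferred to nitrocellulose, and probed for AR, with actin as loading control.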

[12] = system: LNCaP; assay: Cell cycle arrest in human LNCAP cells assessed as accumulation at G2 phase at 5 uM after 24 hrs by propidium iodide staining based flow cytometry (reference value: 9.83%); type: functional
[13] = system: LNCaP; assay: Cell cycle arrest in human LNCAP cells assessed as accumulation at G1 phase at 2.5 uM after 24 hrs by propidium iodide staining based flow cytometry (reference value: 52.4%); type: functional
[14] = system: LNCaP; assay: Antiproliferative activity against human LNCAP cells after 72 hrs by MTS assay; type: functional, cell-based; procedure, shortened: as §1
[15] = system: LNCaP; assay: Cell cycle arrest in human LNCAP cells assessed as accumulation at greater G2 phase at 2.5 uM after 24 hrs by propidium iodide staining based flow cytometry (reference value: -0.37%); type: functional
[16] = system: LNCaP; assay: Cell cycle arrest in human LNCAP cells assessed as accumulation at greater G2 phase at 5 uM after 24 hrs by propidium iodide staining based flow cytometry (reference value: -0.37%); type: functional
[17] = system: LNCaP; assay: Cell cycle arrest in human LNCAP cells assessed as accumulation at G1 phase at 5 uM after 24 hrs by propidium iodide staining based flow cytometry (reference value: 52.4%); type: functional
[18] = system: CWR22R; assay: Antiproliferative activity against human 22Rv1 cells harboring truncated AR at 1.25 uM after 72 hrs by MTS assay relative to control; type: functional; procedure, shortened: as §3
[19] = system: LNCaP; assay: Cell cycle arrest in human LNCAP cells assessed as accumulation at S phase at 5 uM after 24 hrs by propidium iodide staining based flow cytometry (reference value: 37.5%); type: functional
[20] = system: LNCaP C4-2; assay: Antiproliferative activity against human AR positive C4-2 cells at 50 uM after 72 hrs by MTS assay relative to control; type: functional; procedure, shortened: as §3
[21] = system: LNCaP; assay: Antiproliferative activity against human LNCAP cells assessed as cell survival at 100 uM after 72 hrs in presence of enzalutamide by MTS assay relative to control; type: functional; details: read-out: Survival; procedure, shortened: as §2
[22] = system: LNCaP; assay: Antiproliferative activity against human LNCAP cells; type: functional, cell-based
[23] = system: LNCaP; assay: Cell cycle arrest in human LNCAP cells assessed as accumulation at G2 phase at 25 uM after 24 hrs by propidium iodide staining based flow cytometry (reference value: 9.83%); type: functional
[24] = system: DU-145; assay: Antiproliferative activity against human DU145 cells after 72 hrs in presence of enzalutamide by MTS assay; type: functional, cell-based; procedure, shortened: as §1
[25] = system: CWR22R; assay: Antiproliferative activity against human 22Rv1 cells harboring truncated AR at 50 uM after 72 hrs by MTS assay relative to control; type: functional; procedure, shortened: as §3
[26] = system: LNCaP; assay: Cell cycle arrest in human LNCAP cells assessed as accumulation at S phase at 25 uM after 24 hrs by propidium iodide staining based flow cytometry (reference value: 37.5%); type: functional
[27] = system: LNCaP; assay: Antiproliferative activity against human LNCAP cells after 72 hrs in presence of enzalutamide by MTS assay; type: functional, cell-based; procedure, shortened: as §1
[28] = system: LNCaP; assay: Cell cycle arrest in human LNCAP cells assessed as accumulation at less G1 phase at 25 uM after 24 hrs by propidium iodide staining based flow cytometry (reference value: 1.5%); type: functional
[29] = system: LNCaP; assay: Cell cycle arrest in human LNCAP cells assessed as accumulation at G1 phase at 25 uM after 24 hrs by propidium iodide staining based flow cytometry (reference value: 52.4%); type: functional
[30] = system: PC-3; assay: Antiproliferative activity against human AR negative PC3 cells at 50 uM after 72 hrs by MTS assay relative to control; type: functional; procedure, shortened: as §3
[31] = system: LNCaP; assay: Cell cycle arrest in human LNCAP cells assessed as accumulation at greater G2 phase at 25 uM after 24 hrs by propidium iodide staining based flow cytometry (reference value: -0.37%); type: functional
[32] = organism: Homo sapiens; assay: Inhibition of HDAC6/HSP90 in human LNCAP cells assessed as downregulation of AR protein level at 2.5 uM after 24 hrs by Western blot method; type: cell-based; procedure, shortened: as §4
[33] = system: LNCaP; assay: Cell cycle arrest in human LNCAP cells assessed as accumulation at less G1 phase at 40 uM after 24 hrs by propidium iodide staining based flow cytometry (reference value: 1.5%); type: functional
[34] = system: LNCaP; assay: Cell cycle arrest in human LNCAP cells assessed as accumulation at greater G2 phase at 40 uM after 24 hrs by propidium iodide staining based flow cytometry (reference value: -0.37%); type: functional
[35] = system: LNCaP; assay: Cell cycle arrest in human LNCAP cells assessed as accumulation at G2 phase at 40 uM after 24 hrs by propidium iodide staining based flow cytometry (reference value: 9.83%); type: functional
[36] = system: LNCaP; assay: Cell cycle arrest in human LNCAP cells assessed as accumulation at S phase at 40 uM after 24 hrs by propidium iodide staining based flow cytometry (reference value: 37.5%); type: functional
[37] = system: LNCaP; assay: Cell cycle arrest in human LNCAP cells assessed as accumulation at G1 phase at 40 uM after 24 hrs by propidium iodide staining based flow cytometry (reference value: 52.4%); type: functional
[38] = system: CWR22R; assay: Antiproliferative activity against human 22Rv1 cells harboring truncated AR up to 25 uM after 72 hrs by MTS assay; type: functional, cell-based; procedure, shortened: as §3

CC1(C)C(=O)N(c2ccc(C#N)c(C(F)(F)F)c2)C(=O)N1CCCCc1cn(CCOCCOCCOCCOCCOCCOCCOCCOc2cc(O)c3c(=O)c(-c4ccc(O)cc4)coc3c2)nn1
Activity [1]: 54.7% | IC50 ([2]; DU-145, 72 h): 3.4 µM | Survival [3]: <40% | Activity [4]: Active | Activity [5]: 10.6% | Survival [6]: <40% | Activity [7]: 50% | Activity [8]: 5 - 10% | Activity [9]: -0.094% | Activity [10]: -0.92% | Activity [11]: Dose-dependent effect | Activity [12]: 11.3% | Activity [13]: 34% | IC50 [14]: 1.4 µM | Activity [15]: 0.55% | Activity [16]: -0.63% | Activity [17]: 39.2% | Activity [18]: 15 - 20% | Activity [19]: 50.8%

CC1(C)C(=O)N(c2ccc(C#N)c(C(F)(F)F)c2)C(=S)N1Cc1ccc(-c2cn(CCOc3cc(O)c4c(=O)c(-c5ccc(O)cc5)coc4c3)nn2)cc1
Activity [2]: inactive | Activity [14]: inactive

CC1(C)C(=O)N(c2ccc(C#N)c(C(F)(F)F)c2)C(=S)N1c1ccc(-c2cn(CCOCCOCCOCCOCCOCCOCCOCCOc3cc(O)c4c(=O)c(-c5ccc(O)cc5)coc4c3)nn2)cc1
Activity [2]: inactive | Activity [14]: inactive

O=c1c(-c2ccc(O)cc2)coc2cc(O)cc(O)c12 [GENISTEIN]
Activity [20]: 40% | viability at 100 µM [21]: 40% | IC50 [22]: 10 to 40 µM | Activity [23]: 9.34% | Activity [24]: Dose-dependent effect | Activity [25]: 40% | Activity [26]: 52.5% | IC50 [27]: 31.7 µM | Activity [28]: -0.34% | Activity [29]: 37.1% | IC50 [14]: 24 µM | Activity [30]: 40% | Activity [31]: 0.21% | inhibition [32]: Active

CC1(C)C(=O)N(c2ccc(C#N)c(C(F)(F)F)c2)C(=O)N1CCCCc1cn(CCOc2cc(O)c3c(=O)c(-c4ccc(O)cc4)coc3c2)nn1
Activity [2]: inactive | Activity [14]: inactive

C#CCCCCN1C(=O)N(c2ccc(C#N)c(C(F)(F)F)c2)C(=O)C1(C)C
Activity [33]: -0.44% | Activity [34]: -0.21% | Activity [35]: 13.4% | Activity [36]: 54.2% | Activity [37]: 33.1%

CC1(C)C(=O)N(c2ccc(C#N)c(C(F)(F)F)c2)C(=S)N1Cc1ccc(-c2cn(CCOCCOCCOCCOCCOCCOCCOCCOc3cc(O)c4c(=O)c(-c5ccc(O)cc5)coc4c3)nn2)cc1
Activity [2]: inactive | Activity [14]: inactive

CC1(C)C(=O)N(c2ccc(C#N)c(C(F)(F)F)c2)C(=S)N1c1ccc(-c2cn(CCOc3cc(O)c4c(=O)c(-c5ccc(O)cc5)coc4c3)nn2)cc1
Activity [2]: inactive | Activity [14]: inactive

CNC(=O)c1ccc(N2C(=S)N(c3ccc(C#N)c(C(F)(F)F)c3)C(=O)C2(C)C)cc1F
Activity [38]: Active
